Data as given in ChEMBL document CHEMBL1142373 (J Med Chem, 2008).
Values after ≈ are worked out from the molar mass of the structure shown.

Assays:
[1] = Cytotoxicity against human lymphocytes after 48 hrs by MTT assay; type: cell-based, Lymphocyte; details: read-out: TC50
Procedure, shortened: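 Donor PBMC were separated on Ficoll-Hypaque and stimulated with 5 µg/mL PHA, then plated at 20000 cells/well. Compounds in DMSO were added 12 h later and left 48 h. Read-out was MTT formazan (2 h, 37 °C), extracted overnight in SDS/DMF buffer, with OD at 570 nm. TC50 is reported; at least two runs in triplicate.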

Plasmodium falciparum [2] = assay: Antiplasmodial activity against chloroquine-resistant Plasmodium falciparum W2 by [3H]hypoxanthine incorporation; type: functional, organism-based
Pichia kudriavzevii = assay: Antifungal activity against Candida krusei ATCC 6258; type: functional
[3] = Cytotoxicity against mouse NSO cells after 48 hrs by MTT assay; type: cell-based; details: read-out: TC50
Procedure, shortened: (§1)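 NSO (3000 cells/well) and Daudi (300 cells/well) cells were grown in RPMI 1640 with 5% FCS. Compounds in DMSO were added 12 h after plating and left 48 h. MTT was then added (20 µL of 5 mg/mL stock, 2 h, 37 °C), followed by SDS/DMF lysis buffer overnight, with OD read at 570 nm. TC50 is reported; at least two experiments in triplicate.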

Aspergillus flavus = assay: Antifungal activity against Aspergillus flavus ATCC 204304; type: functional
Plasmodium falciparum [4] = assay: Antiplasmodial activity against chloroquine-resistant Plasmodium falciparum K1 by [3H]hypoxanthine incorporation; type: functional, organism-based
Plasmodium falciparum [5] = assay: Antiplasmodial activity against chloroquine-sensitive Plasmodium falciparum D10 by parasite lactate dehydrogenase assay; details: D10, 72 h
[6] = Lipophilicity, Log D at pH 7.2; type: physicochemical; details: buffer
Plasmodium chabaudi [7] = assay: Antimalarial activity against Plasmodium chabaudi AS infected CD1 mice (Mus musculus) assessed as suppression of parasitaemia at 50mg/kg, perorally after 4 days; type: functional
Procedure, shortened: (§2)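 Female CD1 mice (20–25 g) got 0.2 mL i.v. of donor blood diluted to 1% parasitaemia (1 × 10^7 infected erythrocytes/mL). Oral dosing started 2–4 h post-inoculation as a 0.2 mL bolus once daily for 4 days, in 10% Tween-80/EtOH plus sterile PBS. On day 5, Giemsa-stained smears were read by microscopy. % suppression = [(C−T)/C]×100; five mice per group.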

[8] = Lipophilicity, Log D at pH 5.5; type: physicochemical; details: buffer
[9] = Lipophilicity, Log D at pH 7.4; type: physicochemical; details: buffer
[10] = Cytotoxicity against human Daudi cells after 48 hrs by MTT assay; type: cell-based; details: read-out: TC50; procedure, shortened: as §1
Candida albicans = assay: Antifungal activity against Candida albicans; type: functional
Aspergillus fumigatus [11] = assay: Antifungal activity against Aspergillus fumigatus; type: functional
Candida parapsilosis = assay: Antifungal activity against Candida parapsilosis ATCC 22019; type: functional; details: Lodderomyces parapsilosis
Cryptococcus neoformans = assay: Antifungal activity against Cryptococcus neoformans; type: functional
Plasmodium falciparum [12] = assay: Antiplasmodial activity against chloroquine-sensitive Plasmodium falciparum 3D7 by [3H]hypoxanthine incorporation; type: functional, organism-based
Plasmodium berghei [13] = assay: Reduced parasitemia in Plasmodium berghei ANKA infected CD1 mice (Mus musculus) at 30 mg/kg dose after 4 days; set-up: scale not given: the % may be the effect or the level left
Plasmodium falciparum [14] = assay: Antiplasmodial activity against chloroquine-sensitive Plasmodium falciparum D10 by [3H]hypoxanthine incorporation; type: functional, organism-based
[15] = Cytotoxicity against human KB cells by MTT assay; type: cell-based; details: read-out: TC50 (the source's name)
Plasmodium berghei [16] = assay: Reduced parasitemia in Plasmodium berghei ANKA infected CD1 mice (Mus musculus) at 10 mg/kg peroral dose after 4 days; type: functional; set-up: scale not given: the % may be the effect or the level left; details: route oral; procedure, shortened: as §2
Plasmodium chabaudi [17] = assay: Antimalarial activity against Plasmodium chabaudi AS infected CD1 mice (Mus musculus) assessed as suppression of parasitaemia at 10 mg/kg, perorally after 4 days; type: functional; details: route oral; procedure, shortened: as §2
Aspergillus fumigatus [18] = assay: Antifungal activity against itraconazole resistant Aspergillus fumigatus; type: functional
Plasmodium berghei [19] = assay: Reduced parasitemia in Plasmodium berghei ANKA infected CD1 mice (Mus musculus) at 150 mg/kg peroral dose after 4 days; type: functional; set-up: scale not given: the % may be the effect or the level left; details: route oral; procedure, shortened: as §2

Row | Structure (SMILES) | IC50 (Plasmodium falciparum [2]) [nM] | IC50 (Plasmodium falciparum [4]) [nM] | IC50 (Plasmodium falciparum [5]) [nM] | IC50 (Plasmodium falciparum [12]) [nM] | CC50 [15] [nM] | other results
1 | Clc1ccc(C(c2ccc(CN3CCCC3)cc2)(c2ccc(CN3CCCC3)cc2)n2ccnc2)cc1 | 39.2 | 11.7 | 48.4 | 26.1 | – | CC50 at 48 h [1]: 68500 nM; MIC (Pichia kudriavzevii): > 32 µg/mL; CC50 at 48 h [3]: 47000 nM; MIC (Aspergillus flavus): > 32 µg/mL; logD [6]: 1.4; Activity (Plasmodium chabaudi [7]): 94%; logD [8]: 0.67; logD [9]: 1.56; CC50 at 48 h [10]: 58700 nM; MIC (Candida albicans): > 32 µg/mL; MIC (Aspergillus fumigatus [11]): > 32 µg/mL; MIC (Candida parapsilosis): > 32 µg/mL; MIC (Cryptococcus neoformans): > 32 µg/mL
2 | Clc1ccc(C(c2ccccc2)(c2ccc(CN3CCCC3)cc2)n2ccnc2)cc1 (racemic) | – | – | – | – | – | CC50 at 48 h [1]: 70300 nM; MIC (Pichia kudriavzevii): 16 µg/mL (≈ 37.4 µM); CC50 at 48 h [3]: 51500 nM; MIC (Aspergillus flavus): > 32 µg/mL; logD [6]: 3.13; Activity (Plasmodium chabaudi [7]): 94.8%; Activity (Plasmodium berghei [13]): 37.6%; logD [8]: 1.72; logD [9]: 3.33; CC50 at 48 h [10]: 58500 nM; MIC (Candida albicans): 32 µg/mL (≈ 74.8 µM); MIC (Aspergillus fumigatus [11]): > 32 µg/mL; MIC (Candida parapsilosis): 32 µg/mL (≈ 74.8 µM); MIC (Cryptococcus neoformans): 32 µg/mL (≈ 74.8 µM)
3 | CCN(CC)Cc1ccc(C(c2cccc(Cl)c2)n2cncn2)cc1 (racemic) | > 10000 | 3700 | – | > 10000 | – | IC50 (Plasmodium falciparum [14]): > 10000 nM
4 | c1ccc2c(C(c3ccc(CN4CCCC4)cc3)n3ccnc3)ccnc2c1 (racemic) | 1790 | 379 | 7480 | 5030 | – | –
5 | Clc1cccc(C(c2ccc(CN3CCNCC3)cc2)n2ccnc2)c1 (racemic) | 327 | 354 | 516 | 411 | – | –
6 | Clc1cccc(C(c2ccncc2)(c2ccc(CN3CCCC3)cc2)n2ccnc2)c1 (racemic) | 415 | 510 | 1230 | 587 | – | –
7 | Clc1ccc2c(C(c3ccccc3)(c3ccc(CN4CCCC4)cc3)n3ccnc3)ccnc2c1 (racemic) | 10 | 60 | 168 | 148 | 51800 | –
8 | Clc1ccc(C(c2ccc(CN3CCCC3)cc2)(c2cccs2)n2ccnc2)cc1 (racemic) | 6690 | 1780 | 1360 | 3570 | – | –
9 | CCN(CC)Cc1ccc(C(c2cccc(Cl)c2)n2ccnc2)cc1 (racemic) | 452 | 282 | 1890 | 1290 | – | –
10 | Clc1cccc(C(c2ccc(CN3CCCC3)cc2)(c2cccs2)n2ccnc2)c1 (racemic) | 1040 | 1270 | 7170 | 4270 | – | –
11 | Clc1ccc(C(c2ccccc2)(c2ccc(CN3CCOCC3)cc2)n2ccnc2)cc1 (racemic) | – | – | 726 | 561 | – | CC50 at 48 h [1]: 13300 nM; CC50 at 48 h [3]: 16000 nM; CC50 at 48 h [10]: 15600 nM
12 | Fc1ccc(C(c2ccc(Cl)cc2)(c2ccc(CN3CCCC3)cc2)n2ccnc2)cc1 (racemic) | 1.5 | 380 | 118 | 82 | 8200 | –
13 | CCN(CC)Cc1ccc(C(c2ccccc2)(c2ccc(Cl)cc2)n2ccnc2)cc1 (racemic) | 41.4 | 0.48 | 415 | – | – | –
14 | Clc1cccc(C(c2ccnc3ccccc23)n2ccnc2)c1 (racemic) | > 10000 | 4290 | – | > 10000 | – | IC50 (Plasmodium falciparum [14]): > 10000 nM
15 | Clc1cccc(C(c2ccc(CN3CCCC3)cc2)(c2ccoc2)n2ccnc2)c1 (racemic) | 167 | – | 238 | 101 | – | –
16 | Clc1ccc(C(c2ccccc2)(c2ccc(CN3CCNCC3)cc2)n2ccnc2)cc1 (racemic) | – | – | 84.1 | 55.4 | – | CC50 at 48 h [1]: 13700 nM; CC50 at 48 h [3]: 16200 nM; CC50 at 48 h [10]: 15800 nM
17 | Fc1ccc(C(c2ccc(CN3CCCC3)cc2)(c2ccnc3cc(Cl)ccc23)n2ccnc2)cc1 (racemic) | 2 | 67 | 85.8 | 66.9 | 33000 | MIC (Pichia kudriavzevii): > 32 µg/mL; MIC (Aspergillus flavus): > 32 µg/mL; Activity (Plasmodium chabaudi [7]): 99.4%; MIC (Candida albicans): 8 µg/mL (≈ 16.1 µM); MIC (Aspergillus fumigatus [11]): > 32 µg/mL; MIC (Candida parapsilosis): > 32 µg/mL; MIC (Cryptococcus neoformans): > 32 µg/mL
18 | Clc1ccc(C(c2ccccc2)(c2ccc(CN3CCCC3)cc2)n2cnc3ccccc32)cc1 (racemic) | 376 | 23 | 1030 | 379 | – | –
19 | Clc1ccc(C(c2ccccc2)(c2ccc(CN3CCCC3)cc2)N2CCNCC2)cc1 (racemic) | 1560 | 3510 | – | 3840 | 20900 | IC50 (Plasmodium falciparum [14]): > 10000 nM
20 | Clc1cccc(C(c2ccc(CN3CCCC3)cc2)(c2nccs2)n2ccnc2)c1 (racemic) | 1850 | 66.7 | 484 | 314 | – | CC50 at 48 h [1]: 80500 nM; CC50 at 48 h [3]: 52900 nM; Activity (Plasmodium chabaudi [7]): 73.1%; CC50 at 48 h [10]: 57500 nM
21 | Clc1ccc(C(c2ccc(CN3CCCC3)cc2)(c2nccs2)n2ccnc2)cc1 (racemic) | 80 | 180 | 300 | 177 | 64200 | –
22 | Clc1cccc(C(c2ccc(CN3CCCC3)cc2)(c2ccccn2)n2ccnc2)c1 (racemic) | 157 | 155 | 619 | 349 | 27200 | –
23 | CC(C)(C)OC(=O)N1CCN(Cc2ccc(C(c3cccc(Cl)c3)n3ccnc3)cc2)CC1 (racemic) | 1520 | 1070 | 5260 | 4110 | – | –
24 | Clc1ccc2c(C(c3ccc(CN4CCCC4)cc3)n3ccnc3)ccnc2c1 (racemic) | 1170 | 745 | 1630 | 1810 | – | –
25 | CCN(CC)CCCC(C)Nc1ccnc2cc(Cl)ccc12 (centres undefined) [CHLOROQUINE] | – | – | – | – | 207000 | Activity (Plasmodium berghei [16]): 89.1%; Activity (Plasmodium chabaudi [17]): 100%
26 | Clc1ccccc1C(c1ccccc1)(c1ccccc1)n1ccnc1 [CLOTRIMAZOLE] | – | – | – | – | 88100 | MIC (Pichia kudriavzevii): 2 µg/mL (≈ 5.8 µM); MIC (Aspergillus flavus): 4 µg/mL (≈ 11.6 µM); MIC (Aspergillus fumigatus [18]): 4 µg/mL (≈ 11.6 µM); Activity (Plasmodium berghei [19]): 28.3%; Activity (Plasmodium chabaudi [7]): 6%; MIC (Candida albicans): 0.03 µg/mL (≈ 0.087 µM); MIC (Aspergillus fumigatus [11]): 4 µg/mL (≈ 11.6 µM); MIC (Candida parapsilosis): 2 µg/mL (≈ 5.8 µM); MIC (Cryptococcus neoformans): 2 µg/mL (≈ 5.8 µM)
